Screens deposited in PubChem by The Scripps Research Institute Molecular Screening Center.
This is a sample that favours compounds with a hit; in the whole collection about 1.8% have one here.
CHRM5 PAM – CHRM5 positive allosteric modulation | P08912 | CHO-K1 hM5, Fluo-8 calcium, ACh EC20 PAM; 0% = ACh EC20, 100% = ACh EC100 | activation, % at 3 µM | 360,000 compounds, 0.3% hits | AID 624038;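 active = activation above the run cutoff, the mean activation of all test compounds plus 3 SD, cut at about 18% in these data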
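system = human M5 receptor in CHO-K1 cells | reagent = EC20 acetylcholine as agonist stimulus | compound dosing = single-point, 3 µM nominal | incubation = Fluo-8 loading 80 min at 37 °C plus 30 min room temperature | detection = Fluo-8 calcium dye fluorescence, kinetic read | benchmarks = low control EC20 acetylcholine (0%), high control EC100 acetylcholine (100%)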
CHRM5 agonist – CHRM5 agonism in calcium assay; P08912; CHO-K1 hM5 cells, Fluo-8 calcium fluorescence; 0% DMSO wells, 100% maximal acetylcholine response; activation, % at 3 µM; 360,000 compounds, 0.19% hits; AID 624037;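 active = activation above the run's mean over test compounds plus 3 SD, cut at about 23% in these data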;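 also: signal is peak over basal fluorescence ratio across the kinetic read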
CHRM4 antagonist – antagonists of human muscarinic M4 receptor (CHRM4); inhibition, % at 3 µM; AID 624125; P08173; CHO-hM4 cells, ACh EC80, Fluo-8 calcium fluorescence; 360,000 compounds, 0.73% hits;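 active = inhibition above its plate's cutoff, the mean inhibition of sample wells plus 3 SD, cut at about 27% in these data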;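 also: 0% = acetylcholine EC80 with DMSO and 100% = DMSO without agonist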
Target sequence (P08173 whole entry, looked up): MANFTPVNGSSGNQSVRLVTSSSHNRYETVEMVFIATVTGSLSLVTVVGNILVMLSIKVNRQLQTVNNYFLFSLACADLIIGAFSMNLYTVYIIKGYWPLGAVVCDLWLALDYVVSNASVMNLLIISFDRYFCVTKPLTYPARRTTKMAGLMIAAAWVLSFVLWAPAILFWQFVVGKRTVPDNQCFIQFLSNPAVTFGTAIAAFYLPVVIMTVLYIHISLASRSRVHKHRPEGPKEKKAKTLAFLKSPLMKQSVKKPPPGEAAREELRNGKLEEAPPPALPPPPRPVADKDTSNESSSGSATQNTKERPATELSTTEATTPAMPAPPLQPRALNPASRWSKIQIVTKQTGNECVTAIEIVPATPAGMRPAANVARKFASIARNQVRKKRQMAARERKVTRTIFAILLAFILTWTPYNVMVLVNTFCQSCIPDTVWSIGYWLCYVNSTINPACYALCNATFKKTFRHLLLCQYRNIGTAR
M5 antag – antagonists of human muscarinic M5 receptor (CHRM5); CHO-hM5 cells, Fluo-8 calcium fluorescence, ACh EC80; inhibition, % at 3 µM; 360,000 compounds, 0.59% hits;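 active = inhibition above a per-plate cutoff, the mean of that plate's test compounds plus 3 SD, cut at about 27% in these data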;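 also: 0% = acetylcholine EC80 with DMSO and 100% = DMSO without agonist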
M4 PAM – CHRM4 positive allosteric modulation | P08173 | CHO-K1 hM4/Gqi5, Fluo-8 calcium fluorescence, ACh EC20; 0% = ACh EC20, 100% = maximal ACh | activation, % at 3 µM | 360,000 compounds, 0.4% hits;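 active = activation above its plate's cutoff, the mean activation of sample wells plus 3 SD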
CHRM4 agonist – CHRM4 agonism in calcium assay. P08173. CHO-K1 hM4/Gqi5, Fluo-8 calcium fluorescence; vehicle 0%, full acetylcholine response 100%. activation, % at 3 µM. 360,000 compounds, 0.14% hits. AID 624127;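 active = activation above the run mean over all test wells plus 3 SD, cut at about 32% in these data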;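 also: peak over basal fluorescence ratio per well then scaled between controls; 0% = DMSO wells and 100% = acetylcholine at EC100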
Active calls of the source: *; + = active, no number; ! = not active in a repeat.

SMILES	CHRM5 PAM	CHRM5 agonist	CHRM4 antagonist	M5 antag	M4 PAM	CHRM4 agonist
CC(C)c1ccc(/C=C/C(=O)NC(=S)Nc2ccc(CN3CCOCC3)cc2)cc1	-17.9	-8.3	13.9	40.6*	-14.3	2.8
O=C(N1CCCCC1)C1(S(=O)(=O)c2ccccc2)CC=CC1	0.6	-3.4	-0.2	9.6	5.6	1.2
CN(C)CCCN1c2ccccc2Sc2ccccc21	-19.6	0.5	51.5*	90.3*	-17.1	6.9
CN(CCc1ccccn1)C(=O)CCNC(=O)Cn1cnc2ccccc2c1=O	1.5	1.7	-13.5	5.7	19.0*	2.2
NCCCC(=O)N1c2ccccc2Sc2ccccc21	-23.7	-4.3	42.5*	67.2*	-13.9	1.5
CC(=O)Nc1cc2c(c([N+](=O)[O-])c1C)C(C)(C)CC2(C)C	6.6	-11.1	-2.9	6.9	-1.8	0.0
Cc1cn(C2CC(O)C(CO)O2)c(=O)n(Cc2ccccc2)c1=O (stereo not given)	-4.9	0.8	-4.1	5.0	2.4	0.3
O=S(=O)(c1cccc(F)c1)N1CCc2sccc2C1c1ccc(OC(F)(F)F)cc1 (stereo not given)	-3.8	-1.1	-3.0	-6.3	-10.6	0.1
O=c1ccc2c(-c3ccccc3)c3ccc(O)cc3oc-2c1	-25.6	797.0*	85.7*	85.7*	-22.9	+
COc1cccc(OC2(C)CCN(Cc3ccc(-c4ccccn4)cc3)C2)c1 (stereo not given)	-8.4	-2.5	5.8	4.0	-9.9	4.3
Cc1ccnc(SCC(=O)NC2CC2)n1	-2.6	-4.0	-5.3	6.5	0.6	-0.3
O=C(Nc1cccc([N+](=O)[O-])c1)NN1CCCCCC1	-20.3	6.1	11.2	30.2*	-3.5	13.8
CC(=O)c1cccc(S(=O)(=O)N2CCC(C(=O)O)CC2)c1	5.1	0.8	-5.6	-7.8	-9.2	0.7
O=C(C1CC1)N1CCC(c2nc(-c3ccc(S(=O)(=O)N4CCCC4)cc3)no2)CC1	-16.5	-6.9	-3.0	66.0*	16.1	3.4
O=[N+]([O-])c1cccc(OCC(O)CN2CCN(S(=O)(=O)c3cc(Cl)ccc3Cl)CC2)c1 (stereo not given)	-10.0	-0.2	5.6	17.4	-12.1	13.2
CC(C)Cc1nn2c(N)c(/C=C3\C=Nc4ccccc43)c(=O)nc2s1	-18.7	2.7	1.0	32.2*	-8.4	14.0
OCCN1CCN(C2Cc3cc(Cl)ccc3Sc3ccc(Cl)cc32)CC1 (stereo not drawn) (tested in a mixture with another compound)	-10.8	-8.9	20.9	8.1	-16.7	13.2
CCCCN(C1CCS(=O)(=O)C1)S(=O)(=O)c1ccc(OC)cc1 (stereo not given)	-2.8	-0.3	3.4	0.7	-3.2	1.1
Cc1cccc(C)c1-n1nnnc1C1(C)CCC(=O)N1Cc1ccco1 (stereo not given)	-5.0	-1.2	-4.4	9.3	5.0	0.4
CC(C)Cn1c(CCCNC(=O)c2ccco2)nc2ccccc21	5.5	-2.6	3.1	-13.6	-2.0	2.0
O=[N+]([O-])c1cccc(-c2cc3cccc[n+]3cc2-c2cccc([N+](=O)[O-])c2)c1	-2.7	-3.1	-0.1	7.5	1.7	0.1
Cc1cc(NC(=O)c2cc([N+](=O)[O-])cc([N+](=O)[O-])c2)no1	1.4	3.3	2.5	10.3	14.6*	2.0
CC(=O)Nc1csc2ccccc12	3.5	-1.4	0.6	3.0	9.2	1.9
CCn1c(SC)nnc1C1CCN(CC(=O)Nc2ccccc2N2CCOCC2)CC1	-8.8	-3.6	-20.3	15.1	1.9	2.6
COc1ccc(/C=C2\SC(N)=NC2=O)cc1	-3.8	3.6	1.1	2.2	-6.1	0.4
SMILES	CHRM5 PAM	CHRM5 agonist	CHRM4 antagonist	M5 antag	M4 PAM	CHRM4 agonist
Cc1ccc(C)c(NC(=O)C2CCCN2C(=O)NC2CCCCC2)c1 (stereo not given)	4.0	-4.7	-5.6	-10.9	-4.7	-0.1
Cc1ccc(-n2nc(C)cc2NC(=O)c2ccc(C)s2)cc1	-13.8	-11.7	46.3*	20.1	-34.0	-0.2
Cc1cc(F)ccc1NC(=O)CCc1ccc(S(=O)(=O)N2CCOCC2)cc1	-0.2	1.2	-12.0	-8.5	6.2	2.2
CCC(=O)N1CCCC1(C)C(=O)Nc1ccc(C)c(C)c1 (stereo not given)	0.4	1.3	2.3	5.6	-3.2	0.8
CCN1CCN(CC(=O)N2N=C(c3cccs3)CC2c2ccc(OC)c(OC)c2)C(=O)C1=O (stereo not given)	6.1	-2.1	-11.9	6.0	0.6	0.5
Cc1cc(C)n(CC(=O)NNC(=O)CC(C)c2ccccc2)n1 (stereo not given)	3.2	-1.3	-12.5	-2.9	8.9	1.9
CN(C)CCC#CC(O)(c1ccccc1)c1ccccc1	-19.5	-9.0	31.6*	37.6*	-14.9	0.5
NC(=O)Cn1nnc(-c2ccccc2NC(=O)c2cnccn2)n1	35.0*	-2.0	-5.0	21.6	3.3	0.3
COc1cc(OC)c(OC)cc1CN1CCN(Cc2ccc(C(F)(F)F)cc2)CC1	22.2*	0.5	-8.8	-6.9	3.7	1.0
O=C(Nc1ccnn1C1CCN(Cc2ccc(CO)o2)CC1)c1cccc(F)c1	5.5	-0.6	-15.6	-3.9	0.2	0.4
CC(=O)Nc1ccc(Nc2ccccc2)cc1	3.1	0.6	-4.3	-2.0	14.8	1.5
COc1ccc(OC)c(-c2csc(NC(=O)Cc3ccccc3F)n2)c1	-2.1	-2.9	54.2*	8.2	-19.9	-0.3
O=C(O)COc1ccc(/C=C2\SC(=Nc3ccccc3)N(c3ccccc3)C2=O)cc1	-5.0	-1.0	30.3*	4.4	-7.9	-1.0
COc1ccc(Cl)cc1-c1cc(C(=O)N[C@H](C)c2ccccc2)[nH]n1	-15.7	-8.4	7.2	26.5	-6.6	2.6
Cc1nc2scc(-c3ccc(C(C)(C)C)cc3)c2c(=O)n1N	-19.4	4.1	9.1	33.4*	-14.7	15.2
COc1ccc(OC)c(-c2nnc3n2N=C(c2ccc(OC)c(OCC4CC4)c2)CS3)c1	-13.8	-12.1	28.8*	-2.8	-8.8	5.1
Cc1c(CCOC(=O)c2ccccc2)sc[n+]1CC(=O)c1ccc(Br)cc1	-17.7	-6.4	28.1*	28.0*	-15.8	0.5
COC(=O)c1cn(NC(=O)c2cc(OC)cc(OC)c2)c(=O)c2ccccc12	-6.3	-2.9	4.4	-0.4	9.7	2.3
c1ccc(CNc2c(-c3cccc(SC4CCCCC4)c3)nc3ccccn23)cc1	-34.5	-4.3	49.4*!	22.5	-12.2	13.3
